Entries after “also recorded” stand apart in the source; their conditions may differ. Where two headings read alike, the source gives them in different places.
Legend:
[1] = target: TEAD3-YBD recombinant protein (Homo sapiens, UniProt Q99594); assay: gel-based ABPP in vitro palmitoylation assay, TEAD3; type: biochemical; settings: for inhibition of TEAD3 palmitoylation: click-based ABPP assay
Procedure, shortened: (§1)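 Protein incubated with varying test compound concentrations, 37 °C, 2 h; flufenamic acid as positive control. Then 2.5 μmol/L palmitoyl-CoA on ice, click reaction at RT. Quenched in SDS buffer with 30 mmol/L EDTA, 95 °C, 5 min. Read by Western blot with densitometry; biological triplicates, mean ± SD.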

TEAD3-YBD C371A mutant = TEAD3-YBD C371A mutant (Homo sapiens, UniProt Q99594, C368A); assay: protein thermal shift assay; type: binding; settings: DSF
Procedure, shortened: (§2)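 Differential scanning fluorimetry. 5 μmol/L purified wild-type or mutant protein with 5× SYPRO Orange, in 20 mmol/L HEPES pH 8.5, 100 mmol/L NaCl, 2.5% DMSO, with or without test compound. Ramped 25–95 °C on a real-time PCR instrument, ROX filter. Tm calculated from raw fluorescence data.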

widetype TEAD1 = widetype TEAD1 (Homo sapiens, UniProt P28347); assay: protein thermal shift assay; type: binding; settings: DSF
Procedure, shortened: as §2

TEAD4 = TEAD4 (Homo sapiens, UniProt Q15561); assay: gel-based ABPP in vitro palmitoylation assay, TEAD4; type: biochemical; settings: gel-based ABPP selectivity profiling
Procedure, shortened: as §1

[2] = system: 8xGTIIC-Luc TEADs reporter; assay: TEAD luciferase reporter assay; type: cell-based; settings: HEK293T cells, compared with DC-TEADin1072-N1
Procedure, shortened: (§3)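 HEK293T seeded at 2 × 10^5/well. Transfected with 200 ng 8xGTIIC-Luc TEAD reporter or TOPFlash β-catenin reporter, plus 20 ng pGL4.75 Renilla as internal control. Cells then exposed to various concentrations of test compound or DMSO. Firefly and Renilla signals measured by dual-luciferase assay.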

[3] = target: TEAD3 Y223 mutated to phenylalanine (Homo sapiens, UniProt Q99594, Y230F); assay: gel-based ABPP assay, TEAD3 Y223F mutant; type: biochemical
Procedure, shortened: as §1

wild-type TEAD3-YBD = wild-type TEAD3-YBD (Homo sapiens, UniProt Q99594); assay: protein thermal shift assay; type: binding; settings: DSF
Procedure, shortened: as §2

TEAD2 = TEAD2 (Homo sapiens, UniProt Q15562); assay: gel-based ABPP in vitro palmitoylation assay, TEAD2; type: biochemical; settings: gel-based ABPP selectivity profiling
Procedure, shortened: as §1

TEAD1 C359S = TEAD1 C359S (Homo sapiens, UniProt P28347, C359S); assay: protein thermal shift assay; type: binding; settings: DSF
Procedure, shortened: as §2

[4] = system: TOP Flash beta-catenin reporter system; assay: TOPFlash beta-catenin reporter assay; type: cell-based; settings: HEK293T cells
Procedure, shortened: as §3

juvenile zebrafish = assay: proportional growth of juvenile zebrafish; type: in vivo; settings: 2-month-old juveniles, 0.25 μmol/L in water, 14 days
Procedure, shortened: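 AB wild-type zebrafish, 2 months old, both sexes equally, 10 per dish in 30 mL sterilised facility water. Water held 0.25 μmol/L test compound (final) or matching DMSO dilution for 14 days, aerated, refreshed daily; fed twice daily. Fish imaged by stereomicroscope from day 0. Fin length taken from fin base to line joining lobe tips; body length from jaw tip to caudal fin base.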

TEAD3 [5] = target: T1, TEAD3 (Homo sapiens, UniProt Q99594); assay: cellular thermal shift assay; type: cell-based; settings: HEK293T cells, 50 μmol/L, 6 h
Procedure, shortened: (§4)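 HEK293T transfected with N-terminal 3×FLAG-tagged TEAD1–4, then given 50 μmol/L test compound or DMSO, 37 °C, 6 h. Cells trypsinised, PBS-washed, resuspended in PBS with protease inhibitor. Aliquots heated 3 min at set temperatures, then 3 min at room temperature. Three freeze–thaw cycles (liquid nitrogen/RT water), spin 20,000×g, 30 min, 4 °C. Soluble fraction immunoblotted for FLAG, with GAPDH.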
Target sequence in this assay (Q99594 whole entry): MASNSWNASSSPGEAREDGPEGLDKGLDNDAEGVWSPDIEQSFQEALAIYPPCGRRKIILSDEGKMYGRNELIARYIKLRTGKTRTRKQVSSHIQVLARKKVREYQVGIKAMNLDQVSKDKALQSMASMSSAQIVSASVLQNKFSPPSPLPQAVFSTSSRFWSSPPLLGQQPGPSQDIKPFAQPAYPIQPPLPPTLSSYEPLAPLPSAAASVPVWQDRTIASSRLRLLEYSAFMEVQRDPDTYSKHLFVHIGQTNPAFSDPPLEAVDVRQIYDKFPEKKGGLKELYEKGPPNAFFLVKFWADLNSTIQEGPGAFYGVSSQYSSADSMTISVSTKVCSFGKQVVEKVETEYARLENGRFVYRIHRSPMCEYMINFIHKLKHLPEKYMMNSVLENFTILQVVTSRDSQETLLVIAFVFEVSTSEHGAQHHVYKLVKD

GAL4-TEAD3 = GAL4-TEAD3 (Homo sapiens, UniProt Q99594); assay: GAL4-Luc reporter assay, GAL4-TEAD3; type: cell-based
Procedure, shortened: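 HEK293T cells (DMEM, 10% FBS, 1% penicillin/streptomycin) co-transfected with a GAL4-Luc reporter (secreted luciferase, 9×GAL4 binding elements), a GAL4-DBD-fused TEAD1, TEAD2, TEAD3 or TEAD4 expression vector, and a YAP-expressing plasmid. Test compound at the specified concentration, 37 °C, 12 h; luciferase signal read on a plate reader. Mean of three technical replicates.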

TEAD1-YBD = TEAD1-YBD (Homo sapiens, UniProt P28347); assay: gel-based ABPP in vitro palmitoylation assay, TEAD1; type: biochemical; settings: gel-based ABPP selectivity profiling
Procedure, shortened: as §1

TEAD1-YBD C359A mutant = TEAD1-YBD C359A mutant (Homo sapiens, UniProt P28347, C359A); assay: protein thermal shift assay; type: binding; settings: DSF
TEAD3 [6] = target: T1, TEAD3; assay: intact protein mass spectrometry, TEAD3; type: binding; settings: excessive compound, 24 h at 4 °C
Procedure, shortened: (§5)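 Intact-mass LC/MS. Protein diluted to 1 mg/mL in water with 0.1% formic acid; 2 μg injected. Separated on a PLRP-S column with a 15-min water/acetonitrile (0.1% formic acid) gradient at 0.300 mL/min. Analysed on an Orbitrap Fusion with HESI source (capillary 350 °C, 3.5 kV).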
Target sequence in this assay (Q99594 219-435): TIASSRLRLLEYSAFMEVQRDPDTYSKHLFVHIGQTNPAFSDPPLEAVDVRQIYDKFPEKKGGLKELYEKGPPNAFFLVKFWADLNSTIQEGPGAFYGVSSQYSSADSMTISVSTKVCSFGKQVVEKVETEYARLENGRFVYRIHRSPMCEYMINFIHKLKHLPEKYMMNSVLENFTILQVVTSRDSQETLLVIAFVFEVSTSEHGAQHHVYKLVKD

TEAD1 [7] = target: T2, TEAD1 (Homo sapiens, UniProt P28347); assay: intact protein mass spectrometry, TEAD1; type: binding; settings: excessive compound, 24 h at 4 °C
Procedure, shortened: as §5
Target sequence in this assay (P28347 209-426): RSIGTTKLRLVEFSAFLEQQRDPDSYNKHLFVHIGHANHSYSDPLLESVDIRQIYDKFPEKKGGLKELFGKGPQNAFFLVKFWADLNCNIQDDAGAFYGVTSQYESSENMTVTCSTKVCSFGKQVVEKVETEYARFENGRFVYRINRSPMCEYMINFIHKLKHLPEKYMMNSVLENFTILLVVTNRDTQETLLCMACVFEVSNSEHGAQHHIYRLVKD

TEAD1 [8] = target: T2, TEAD1; assay: cellular thermal shift assay; type: cell-based; settings: HEK293T cells, 50 μmol/L, 6 h
Procedure, shortened: as §4
Target sequence in this assay (P28347 whole entry): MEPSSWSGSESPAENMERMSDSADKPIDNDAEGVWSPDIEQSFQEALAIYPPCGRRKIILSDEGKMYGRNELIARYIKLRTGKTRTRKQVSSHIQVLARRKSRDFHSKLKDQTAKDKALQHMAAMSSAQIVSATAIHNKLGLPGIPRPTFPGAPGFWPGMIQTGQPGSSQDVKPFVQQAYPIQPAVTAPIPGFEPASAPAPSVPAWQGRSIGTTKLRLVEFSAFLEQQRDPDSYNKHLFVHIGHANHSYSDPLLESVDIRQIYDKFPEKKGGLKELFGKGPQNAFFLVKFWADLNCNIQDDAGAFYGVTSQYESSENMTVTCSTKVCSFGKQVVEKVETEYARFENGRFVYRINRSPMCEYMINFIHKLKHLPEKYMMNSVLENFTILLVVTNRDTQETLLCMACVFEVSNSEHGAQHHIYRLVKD

TEAD‒YAP interaction [9] = target: T3, TEAD‒YAP interaction (Homo sapiens, UniProt Q99594); assay: fluorescence polarization assay with FITC-labeled YAP peptide; type: binding; settings: FP assay, FITC-YAP(61-100), TEAD3 protein
Procedure, shortened: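 Then 30 nmol/L FITC-YAP(61–100) added for 30 min at room temperature. Polarisation read at ex 480/em 520 nm. Unlabelled synthetic YAP peptide as positive control; triplicates.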

TEAD‒YAP interaction [10] = target: T3, TEAD‒YAP interaction; settings: FP assay; cited from earlier work

Sequence of TEAD3-YBD recombinant protein (Q99594 219-435): as the sequence (Q99594 219-435) above
Sequence of TEAD3-YBD C371A mutant (Q99594 219-435 C368A): as the sequence (Q99594 219-435) above, with C150A counted along it
Sequence of TEAD2 (Q15562 217-447): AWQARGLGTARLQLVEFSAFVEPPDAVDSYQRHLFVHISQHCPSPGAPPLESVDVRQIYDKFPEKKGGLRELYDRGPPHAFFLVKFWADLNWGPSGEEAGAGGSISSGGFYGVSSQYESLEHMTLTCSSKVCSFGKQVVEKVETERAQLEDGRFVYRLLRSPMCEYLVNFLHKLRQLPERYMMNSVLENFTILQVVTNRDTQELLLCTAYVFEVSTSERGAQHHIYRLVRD
Sequence of TEAD4 (Q15561 217-434): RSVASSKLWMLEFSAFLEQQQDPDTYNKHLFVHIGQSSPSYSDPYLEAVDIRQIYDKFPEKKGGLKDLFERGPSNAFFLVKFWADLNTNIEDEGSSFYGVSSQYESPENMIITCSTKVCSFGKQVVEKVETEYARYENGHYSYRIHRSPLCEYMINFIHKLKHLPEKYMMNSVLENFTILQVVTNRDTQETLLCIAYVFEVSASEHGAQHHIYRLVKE
T3 sequence (Q99594 219-435): as the sequence (Q99594 219-435) above
T3 sequence (P46937 61-100 partner limits assumed): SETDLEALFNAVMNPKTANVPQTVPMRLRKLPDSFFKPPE
Sequence of wild-type TEAD3-YBD (Q99594 219-435): as the sequence (Q99594 219-435) above
Sequence of TEAD1 C359S (P28347 209-426 C359S): as the sequence (P28347 209-426) above, with C151S counted along it
Sequence of TEAD1-YBD C359A mutant (P28347 209-426 C359A): as the sequence (P28347 209-426) above, with C151A counted along it
Sequence of TEAD1-YBD (P28347 209-426): as the sequence (P28347 209-426) above
Sequence of widetype TEAD1 (P28347 209-426): as above
Sequence of TEAD3 Y223 mutated to phenylalanine (Q99594 219-435 Y230F): as the sequence (Q99594 219-435) above, with Y12F counted along it
Sequence of GAL4-TEAD3 (Q99594 2-435): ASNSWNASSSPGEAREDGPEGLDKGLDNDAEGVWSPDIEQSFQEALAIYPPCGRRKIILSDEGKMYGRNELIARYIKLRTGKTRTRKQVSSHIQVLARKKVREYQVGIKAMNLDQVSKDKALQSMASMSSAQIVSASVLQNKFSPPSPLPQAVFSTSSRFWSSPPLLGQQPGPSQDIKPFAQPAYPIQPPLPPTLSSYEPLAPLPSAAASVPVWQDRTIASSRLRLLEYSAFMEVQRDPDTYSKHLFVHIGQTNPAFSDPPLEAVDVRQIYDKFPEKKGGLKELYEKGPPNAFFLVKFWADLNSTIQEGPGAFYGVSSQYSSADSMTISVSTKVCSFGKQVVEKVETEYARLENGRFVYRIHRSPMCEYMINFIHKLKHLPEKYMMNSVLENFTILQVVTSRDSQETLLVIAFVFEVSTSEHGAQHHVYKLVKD
Sequence of GAL4-TEAD3 (P46937 whole entry partner, the tested form may be a part): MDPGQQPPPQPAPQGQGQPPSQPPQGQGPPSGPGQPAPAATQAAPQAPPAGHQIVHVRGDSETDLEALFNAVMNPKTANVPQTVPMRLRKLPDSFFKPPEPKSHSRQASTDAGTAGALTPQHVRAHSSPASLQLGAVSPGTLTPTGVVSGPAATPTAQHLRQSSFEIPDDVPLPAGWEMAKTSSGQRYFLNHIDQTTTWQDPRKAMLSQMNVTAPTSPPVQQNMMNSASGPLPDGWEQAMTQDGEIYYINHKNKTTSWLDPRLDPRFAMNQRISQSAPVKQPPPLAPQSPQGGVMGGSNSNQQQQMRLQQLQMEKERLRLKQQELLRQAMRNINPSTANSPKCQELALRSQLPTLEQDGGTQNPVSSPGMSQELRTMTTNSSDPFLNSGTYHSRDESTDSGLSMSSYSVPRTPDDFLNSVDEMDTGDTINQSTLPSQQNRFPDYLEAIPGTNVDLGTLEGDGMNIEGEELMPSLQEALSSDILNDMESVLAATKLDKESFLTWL

Row | SMILES | inhibition of TEAD3 palmitoylation [1] | inhibition of TEAD4 palmitoylation (TEAD4) | inhibition of TEAD2 palmitoylation (TEAD2) | ectopic or tumorous growth (juvenile zebrafish) | effect on thermal stability of TEAD3 C371A mutant (TEAD3-YBD C371A mutant) | body growth rate (juvenile zebrafish; vs DMSO) | body length (juvenile zebrafish; vs DMSO) | growth rate of the caudal fin (juvenile zebrafish; vs DMSO) | thermal stability / soluble fraction of TEAD3 in intact cells (TEAD3 [5]) | further results
1 | C=CC(=O)N1CCC(CCOc2ccccc2)CC1 [DC-TEADin1072, 1-(4-(2-Phenoxyethyl)piperidin-1-yl)prop-2-en-1-one] | – | sparing | sparing | No obvious ectopic or tumorous growth | significantly abolished the compound effect | decreased significantly; also recorded: reduction | nearly significantly different | reduced; also recorded: reduction | increase the thermal stability | effect on thermal stability of TEAD1-YBD C359A mutant (TEAD1-YBD C359A mutant): significantly abolished the compound effect; IC50 [1]: 580 ± 120 nM; difference in mass of TEAD3 protein after incubation (TEAD3 [6]): +259.5 Da; difference in mass of TEAD1 protein after incubation (TEAD1 [7]): +259.5 Da; tail (caudal fin) length (juvenile zebrafish; vs DMSO): no differences; thermal stability of TEAD1 in intact cells (TEAD1 [8]): increase the thermal stability; effect on TEAD‒YAP interaction (TEAD‒YAP interaction [9]): minimal effect
2 | CCC(=O)N1CCC(CCOc2ccccc2)CC1 [DC-TEADin1072-N1, 1-(4-(2-Phenoxyethyl)piperidin-1-yl)propan-1-one] | minimal inhibition | – | – | – | – | – | – | – | – | –
3 | O=C(O)c1ccccc1Nc1cccc(C(F)(F)F)c1 [flufenamic acid] | – | – | – | – | – | – | – | – | – | effect on TEAD‒YAP interaction (TEAD‒YAP interaction [10]): minimal effect

More lines, main results first:

Row | inhibition of TEAD3 palmitoylation [1] | inhibition of TEAD4 palmitoylation (TEAD4) | inhibition of TEAD2 palmitoylation (TEAD2) | ectopic or tumorous growth (juvenile zebrafish) | SMILES | effect on thermal stability of TEAD3 C371A mutant (TEAD3-YBD C371A mutant) | body growth rate (juvenile zebrafish; vs DMSO) | body length (juvenile zebrafish; vs DMSO) | growth rate of the caudal fin (juvenile zebrafish; vs DMSO) | thermal stability / soluble fraction of TEAD3 in intact cells (TEAD3 [5]) | further results
4 | potent inhibition | – | – | – | C=CC(=O)N1CCC(O)(CCCOCc2ccccc2)CC1 [DC-TEAD3in01, 1-(4-(3-(Benzyloxy)propyl)-4-hydroxypiperidin-1-yl)prop-2-en-1-one] | – | – | – | – | – | –
5 | potent inhibition | – | – | – | C=CC(=O)N1CCN(CCCOCc2ccccc2)CC1 [DC-TEAD3in02, 1-(4-(3-(Benzyloxy)propyl)piperazin-1-yl)prop-2-en-1-one] | – | – | – | – | – | –
6 | potent inhibition | sparing | sparing | no ectopic or tumorous growth | C=CC(=O)N1CCCN(CCCOCc2ccccc2)C1 [DC-TEAD3in03, 1-(3-(3-(Benzyloxy)propyl)tetrahydropyrimidin-1(2H)-yl)prop-2-en-1-one] | minimal effect | did not observe a significant difference | did not observe a significant difference | reduced the growth rate; also recorded: selective reduction | increased the soluble fraction; also recorded: significantly increases the content of TEAD3 soluble contents | effect on thermal stability of wild-type TEAD1 (widetype TEAD1): minimal effect; selectivity over other TEAD isoforms ([1]; TEAD3 versus other TEAD isoforms, ABPP assays): 100 fold; TEAD reporter activity [2]: significant reduction; IC50 [3]: ~18500 nM; effect on thermal stability of TEAD3 protein (wild-type TEAD3-YBD): significantly improved; effect on thermal stability of TEAD1 C359S mutant (TEAD1 C359S): minimal effect; effect on TOP Flash beta-catenin reporter [4]: minimal effect; IC50 (GAL4-TEAD3): 1150 nM; inhibition of TEAD1 palmitoylation (TEAD1-YBD): selectively inhibited

Reference: article PMC8546857 (Acta Pharmaceutica Sinica. B, 2021)
